Source: ChEMBL document CHEMBL1212766, “Dose escalation study of the safety, tolerability, and pharmacokinetics of nemonoxacin (TG-873870), a novel potent broad-spectrum nonfluorinated quinolone, in healthy volunteers” (Antimicrob Agents Chemother, 2010)
Values after ≈ are worked out from the molar mass of the structure shown.

Experiments:
[1] = Cmax in healthy human at 25 mg, po administered as single dose; details: in vivo
[2] = system: Homo sapiens; assay: Terminal volume of distribution in healthy human at 250 mg, po administered as single dose; details: in vivo
[3] = system: Homo sapiens; assay: Toxicity in healthy human assessed as occurrence of contact dermatitis at 25 […], po; type: organism-based; design: route oral; details: in vivo
How it was run: (§1)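 Randomized, double-blind, placebo-controlled single ascending oral doses in healthy volunteers (cohorts of 6 active, 2 placebo; 25–1,500 mg). After a 10-h fast, dose given with 240 ml water; fasting continued 4 h. Subjects were confined to 96 h postdose. AEs were recorded throughout dosing and at follow-up, reported as number and percentage of subjects with events per treatment.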

[4] = system: Homo sapiens; assay: Toxicity in healthy human assessed as occurrence of pustular rashes at 125 […], po; type: organism-based; design: route oral; details: in vivo
[5] = system: Homo sapiens; assay: Toxicity in healthy human assessed as occurrence of abdominal pain at 1500 […], po; type: organism-based, Abdomen; design: route oral; details: in vivo
How it was run: (§2)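 Double-blind, placebo-controlled single ascending oral dose; two placebo and six active subjects per cohort. Adverse events were recorded throughout the dosing period and at follow-up, with confinement to 96 h after dosing. Results are reported as number and percentage of subjects with the event (n/N × 100).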

[6] = system: Homo sapiens; assay: Terminal volume of distribution in healthy human at 1500 mg, po administered as single dose; details: in vivo
[7] = system: Streptococcus pneumoniae; assay: Ratio of fAUC to MIC90 for Penicillin-sensitive Streptococcus pneumoniae; type: functional
How it was run: (§3)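 Fasted healthy adults got a single oral 500 mg dose with 240 ml water. Plasma was sampled predose to 96 h and assayed by LC-MS/MS (5–5,000 ng/ml). Cmax was read from individual profiles, and AUC0-∞ came from linear trapezoid plus extrapolation. Free fraction was measured by ultrafiltration (30,000 MWCO) of 0.5 and 6 h plasma. Free exposure was divided by the isolate MIC90.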

[8] = system: Homo sapiens; assay: Toxicity in healthy human assessed as occurrence of pruritus at 500 […], po; type: organism-based; design: route oral; details: in vivo
[9] = system: Homo sapiens; assay: Clearance in healthy human at 50 […], po administered as single dose; type: ADME, organism-based; design: route oral; details: in vivo
How it was run: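 Randomized, double-blind, placebo-controlled single ascending oral dose in fasted healthy subjects (six on drug per cohort, with 240 ml water). Plasma sampled predose through 96 h and assayed by validated LC-MS/MS over 5–5,000 ng/ml. Oral clearance (CL_o) came from noncompartmental analysis, with AUC_0-∞ from linear trapezoids plus C_last/λz. Values are means (SD).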

[10] = system: Homo sapiens; assay: Toxicity in healthy human assessed as occurrence of abdominal pain at 1000 […], po; type: organism-based, Abdomen; design: route oral; details: in vivo
How it was run: as §2

[11] = system: Streptococcus pneumoniae; assay: Antimicrobial activity against Streptococcus pneumoniae; type: functional
[12] = Tmax in healthy human at 250 mg, po administered as single dose; details: in vivo
[13] = system: Homo sapiens; assay: Toxicity in healthy human assessed as occurrence of headache at 250 […], po; type: organism-based; design: route oral; details: in vivo
[14] = system: Homo sapiens; assay: Toxicity in healthy human assessed as occurrence of abdominal pain at 250 […], po; type: organism-based, Abdomen; design: route oral; details: in vivo
How it was run: as §2

[15] = system: Homo sapiens; assay: Toxicity in healthy human assessed as occurrence of abdominal pain at 25 […], po; type: organism-based, Abdomen; design: route oral; details: in vivo
How it was run: as §2

[16] = system: Homo sapiens; assay: Toxicity in healthy human assessed as occurrence of contact dermatitis at 50 […], po; type: organism-based; design: route oral; details: in vivo
How it was run: as §1

[17] = Renal clearance in healthy human at 250 mg, po administered as single dose; details: in vivo, read-out: CL_renal (converted)
[18] = system: Homo sapiens; assay: Terminal volume of distribution in healthy human at 25 mg, po administered as single dose; details: in vivo
[19] = system: Homo sapiens; assay: Toxicity in healthy human assessed as occurrence of ear pain at 250 […], po; type: organism-based; design: route oral; details: in vivo
[20] = system: Homo sapiens; assay: AUC (0 to infinity) in healthy human at 50 mg/kg, po administered as single dose; type: ADME, organism-based, Plasma; design: time infinity, route oral; details: in vivo
[21] = Tmax in healthy human at 50 mg, po administered as single dose; details: in vivo
[22] = system: Homo sapiens; assay: Toxicity in healthy human assessed as occurrence of oral hypoesthesia at 500 […], po; type: organism-based; design: route oral; details: in vivo
[23] = system: Homo sapiens; assay: Toxicity in healthy human assessed as occurrence of oral hypoesthesia at 250 […], po; type: organism-based; design: route oral; details: in vivo
[24] = system: Homo sapiens; assay: Clearance in healthy human at 1500 mg, po administered as single dose; details: in vivo
[25] = Clearance in healthy human assessed as recovery of unchanged drug in urine at 50 […], po administered as single dose; type: ADME, organism-based; design: route oral; details: read-out: Recovered in urine
How it was run: (§4)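 Healthy volunteers, six on drug per cohort, fasted 10 h and given one oral dose with 240 ml water, then fasted 4 h more. Urine was pooled over intervals from 0-2 to 72-96 h and stored at about −70°C. Drug was measured by solid-phase extraction and LC-MS/MS (LLOQ 200 ng/ml), giving the percent of dose recovered unchanged. Values are means (SD).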

[26] = Terminal phase elimination half-life in healthy human at 1500 mg, po administered single dose; details: in vivo
[27] = system: Streptococcus pneumoniae; assay: Ratio of fCmax to MIC90 for penicillin-resistant Streptococcus pneumoniae; type: functional
How it was run: as §3

[28] = system: Homo sapiens; assay: Toxicity in healthy human assessed as occurrence of pruritus at 125 […], po; type: organism-based; design: route oral; details: in vivo
[29] = system: Homo sapiens; assay: Toxicity in healthy human assessed as occurrence of headache at 1000 […], po; type: organism-based; design: route oral; details: in vivo
[30] = Terminal phase elimination half-life in healthy human at 125 […], po administered single dose; type: ADME, organism-based; design: route oral; details: in vivo
How it was run: (§5)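 After one fasted oral dose (six healthy subjects per cohort), plasma was sampled from 0.5 to 96 h and assayed by LC-MS/MS (LLOQ 5 ng/ml). λz came from least-squares regression on at least the last three log-concentration points, and t1/2 = 0.693/λz. Values are means (SD).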

[31] = system: Staphylococcus aureus; assay: Antimicrobial activity against methicillin-sensitive Staphylococcus aureus; type: functional
[32] = Clearance in healthy human assessed as recovery of unchanged drug in urine at 250 […], po administered as single dose; type: ADME, organism-based; design: route oral; details: read-out: Recovered in urine
How it was run: as §4

[33] = Cmax in healthy human at 500 mg, po administered as single dose; details: in vivo
[34] = system: Homo sapiens; assay: Toxicity in healthy human assessed as occurrence of pruritus at 250 […], po; type: organism-based; design: route oral; details: in vivo
[35] = system: Homo sapiens; assay: Toxicity in healthy human assessed as occurrence of ear pain at 1500 […], po; type: organism-based; design: route oral; details: in vivo
[36] = system: Streptococcus pneumoniae; assay: Ratio of fCmax to MIC90 for Streptococcus pneumoniae; type: functional
How it was run: as §3

[37] = system: Homo sapiens; assay: Toxicity in healthy human assessed as occurrence of headache at 125 […], po; type: organism-based; design: route oral; details: in vivo
[38] = Terminal phase elimination half-life in healthy human at 500 […], po administered single dose; type: ADME, organism-based; design: route oral; details: in vivo
How it was run: as §5

[39] = system: Homo sapiens; assay: Toxicity in healthy human assessed as occurrence of contact dermatitis at 1000 […], po; type: organism-based; design: route oral; details: in vivo
How it was run: as §2

[40] = system: Staphylococcus aureus; assay: Antimicrobial activity against methicillin-resistant Staphylococcus aureus; type: functional
[41] = system: Homo sapiens; assay: Toxicity in healthy human assessed as occurrence of nausea at 125 […], po; type: organism-based; design: route oral; details: in vivo

Structure (SMILES): COc1c(N2C[C@@H](C)C[C@H](N)C2)ccc2c(=O)c(C(=O)O)cn(C3CC3)c12 [NEMONOXACIN]
- Cmax [1]: 0.15 µg/mL
- Vbeta [2]: 3.58 L/kg
- Activity [3]: 50%
- Activity [4]: 17%
- Activity [5]: 17%
- Vbeta [6]: 3.42 L/kg
- Ratio [7]: 1812
- Activity [8]: 0%
- CL [9]: 0.23 L/h/kg
- Activity [10]: 0%
- MIC90 [11]: 0.015 mg/L (≈ 0.0404 µM)
- Tmax [12]: 0.92 h
- Activity [13]: 0%
- Activity [14]: 0%
- Activity [15]: 0%
- Activity [16]: 0%
- CL renal [17]: 0.11 L/h/kg
- Vbeta [18]: 4.21 L/kg
- Activity [19]: 0%
- AUC [20]: 2.99 µg·h/mL
- Tmax [21]: 1.08 h
- Activity [22]: 0%
- Activity [23]: 0%
- CL [24]: 0.18 L/h/kg
- dose excreted [25]: 51.1%
- half-life [26]: 13 h
- Ratio [27]: 95
- Activity [28]: 0%
- Activity [29]: 17%
- half-life [30]: 11.1 h
- MIC90 [31]: 0.12 mg/L (≈ 0.323 µM)
- dose excreted [32]: 44.9%
- Cmax [33]: 3.41 µg/mL
- Activity [34]: 0%
- Activity [35]: 0%
- Ratio [36]: 191
- Activity [37]: 0%
- half-life [38]: 14.8 h
- Activity [39]: 0%
- MIC90 [40]: 0.06 mg/L (≈ 0.162 µM)
- Activity [41]: 0%
